Rows were chosen to be rich in hits. Some 5.9% of all compounds tested hit in one or more screens of this group.
DAT uptake mod = modulates human dopamine transporter uptake under cocaine. LLC-PK1 hDAT cells, [14C]-dopamine uptake with cocaine IC80; actives deviate in either direction. B-score at 10 µM. actives 1.3% (n = 110,000);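 active = Z score or B-score, a plate-position-corrected score, falls beyond the plate's 99.7% confidence bounds, in either direction; inactive = both scores lie inside the 99.7% bounds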;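 note: scored against the spread of the other compound wells on the same plate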
PTK2B oligo ant = antagonists of human Pyk2 oligomerization; Q293 cells, Pyk2 FERM NanoBiT luminescence; stronger effect = lower value; actives 0.83% (n = 99,000); AID 1347419; Q14289; z-score (the deposit names both 25 µM and 10 µM);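 active = Z-score of -3 or lower, scaled per plate to the spread of control and sample wells; inactive = z-score above -3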;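 note: negative z-score means lost luminescence so less FERM oligomerization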
Target sequence (Q14289 whole entry, looked up): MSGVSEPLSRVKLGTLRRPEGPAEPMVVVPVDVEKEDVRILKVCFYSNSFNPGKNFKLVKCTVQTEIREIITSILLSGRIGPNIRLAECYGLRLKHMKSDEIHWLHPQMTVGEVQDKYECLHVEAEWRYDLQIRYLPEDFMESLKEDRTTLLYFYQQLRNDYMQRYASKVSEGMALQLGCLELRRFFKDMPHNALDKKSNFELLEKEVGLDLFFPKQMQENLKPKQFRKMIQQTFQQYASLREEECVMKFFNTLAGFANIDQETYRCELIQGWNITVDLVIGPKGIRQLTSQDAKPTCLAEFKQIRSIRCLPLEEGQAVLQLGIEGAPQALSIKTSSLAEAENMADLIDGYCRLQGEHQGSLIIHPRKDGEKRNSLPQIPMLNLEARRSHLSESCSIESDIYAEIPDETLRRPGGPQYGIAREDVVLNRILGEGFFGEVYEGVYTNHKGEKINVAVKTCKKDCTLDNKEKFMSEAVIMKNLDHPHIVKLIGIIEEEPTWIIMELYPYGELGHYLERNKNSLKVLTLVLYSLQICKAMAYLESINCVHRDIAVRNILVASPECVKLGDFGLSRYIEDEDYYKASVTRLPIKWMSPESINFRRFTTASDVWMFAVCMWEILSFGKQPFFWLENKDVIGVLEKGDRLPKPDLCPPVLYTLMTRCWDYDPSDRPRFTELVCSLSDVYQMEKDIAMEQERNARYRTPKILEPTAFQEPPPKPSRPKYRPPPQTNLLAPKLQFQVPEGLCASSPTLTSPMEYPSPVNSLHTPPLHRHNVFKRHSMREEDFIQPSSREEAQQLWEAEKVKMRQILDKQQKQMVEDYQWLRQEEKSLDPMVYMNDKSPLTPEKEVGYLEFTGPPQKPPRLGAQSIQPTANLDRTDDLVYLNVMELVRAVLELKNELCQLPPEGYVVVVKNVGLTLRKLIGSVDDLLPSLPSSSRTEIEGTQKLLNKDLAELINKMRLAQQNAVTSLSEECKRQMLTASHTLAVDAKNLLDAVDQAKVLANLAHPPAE
Cav32 inh = human Cav3.2 channel inhibition, primary screen | O95180 | Cav3.2-expressing cells, Fluo-4 calcium fluorescence FDSS; stronger effect = lower value | B-score at 10 µM | actives 4% (n = 100,000);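 active = single-dose well whose peak fluorescence ratio is a statistical outlier from its plate by either plate-standardised score or position-corrected B-score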
Rev-RRE block = inhibitors of HIV-1 Rev-RRE RNA interaction; P05866; Rev peptide-RRE RNA binding, FRET; inhibition, % at 8 µM; actives 0.79% (n = 97,000); AID 704;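 active = inhibition above the screen-wide mean plus 3 SD, cut at about 35% in these data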;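 note: 0% = median DMSO wells and 100% = median Neomycin B control wells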
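Material: labelled RRE RNA duplex and labelled Rev peptide / Buffer or medium: HEPES pH 7.5 salt buffer with EDTA / Compound dosing: single point, 8 µM final nominal compound concentration / Benchmarks: DMSO low control, neomycin B high control / Timing: 5 min preincubation and 15 min binding, 25 °C / Technique: FRET fluorescence readout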
Measles CPE = protection of cells from measles virus | Measles virus-infected cells, CPE protection, absorbance | protection (pct of control), % at 4 µM | actives 1.5% (n = 140,000) | AID 841; in the data active = protection mostly above about 24%, no sharp cut-off; inactive = mostly below about 26%
Phagocytosis inh = macrophage phagocytosis inhibition; J774A.1 macrophage IgG-bead phagocytosis, imaging; inhibition, % at 5 µM; actives 0.07% (n = 110,000); AID 1029;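 active = inhibition above the mean of the plate negative controls plus 5 SD, cut at about 13% in these data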;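 note: phagocytic index as fraction of beads internalized from green versus red external bead signal; plate controls were DMSO negative control for no effect and cytochalasin-D positive control for full effect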
Starred values were filed as active, the others as inactive; . = no result given; [ ] = remark or other dose.

SMILES | DAT uptake mod | PTK2B oligo ant | Cav32 inh | Rev-RRE block | Measles CPE | Phagocytosis inh
CCOC(=O)C[C@H]1c2cc(F)ccc2S(=O)(=O)N1C1CCCC1 | -0.18 | . | -1.1 | . | . | .
COc1ccc(Cl)cc1NC(=O)CN(C)C1CCCCC1 | -0.43 | -0.62 | -1.4 | 8 | 9 | -1
O=C(c1ccco1)N1CCN(C(=O)c2ccc(COc3ccc4c(c3)CCC4)o2)CC1 | 3.7* | -0.5 | -3.5 | 5 | 4 | 1
COc1ccc(Cl)cc1NC(=O)C(C)OC(=O)c1ccc(NS(=O)(=O)c2ccc3[nH]c(=O)[nH]c3c2)cc1 (stereo not given) | . | . | . | . | 48* | -11
CCOC(=O)c1c(-c2ccc(Cl)cc2)c(C#N)c(=O)n(N)c1N | 0.1 | -0.32 | . | 7 | 1 | 0
O=C(COc1ccc(/C=N/NS(=O)(=O)c2ccccc2)cc1)Nc1ccc(F)cc1 | 0.41 | 1.7 | -6* | 1 | 48 | 0
CCOc1ccc(C2/C(=C(/O)c3ccc(OC)cc3)C(=O)C(=O)N2c2cc(C)on2)cc1OC (stereo not given) | 3.6* | -0.33 | -0.6 | 1 | 2 | -1
O=C1C=C(c2ccccc2)OC(=O)C1C(=O)c1ccccc1 (stereo not given) | -0.41 | -0.27 | -0.092 | 0 | 27* | .
Cc1ccc(C2=Nc3ccccc3N(C(=O)c3ccccc3)C(C)C2)cc1 (stereo not given) | . | . | . | . | 3 | -6
O=c1[nH]c(=O)n(Cc2ccco2)c2c1C(C(F)(F)F)(C(F)(F)F)N=C(C1CCCCC1)N2 | -1.1 | -1.4 | 0.074 | 12 | 13 | 0
COCC(=O)Nc1nc2n(n1)C(c1ccccc1Cl)CC(c1ccc(OC)cc1)N2 (stereo not given) | 0.35 | -2.5 | -0.02 | 5 | 13 | 0
Cc1cc(C)cc(NC(=O)NCc2nnc(SCc3ccccc3)n2C)c1 | -0.79 | -0.28 | -4.3* | 11 | 7 | 0
Cc1ccc(C(=O)N/C(=C\c2sccc2C)C(=O)NCc2ccco2)cc1 | 0.077 | 0.58 | -0.54 | 5 | 61* | .
O=C(CC(c1ccccc1)c1ccccc1)OCn1nnc2ccccc2c1=O | -0.34 | 0.09 | -4.9* | -2 | 23 | 3
CCc1nnc(NC(=O)c2ccc(S(=O)(=O)N(CC(C)C)CC(C)C)cc2)o1 | -0.48 | -2.7 | -2.2 | 1 | 13 | .
Cc1cccc(NC(=O)c2ccc(C3SCC(=O)N3CCc3ccccc3)cc2)c1C (stereo not given) | 2.7* | -1.8 | -4.5* | -2 | 7 | 0
COc1cc(OC)cc(C(=O)NC(=S)NNC(=O)Cc2cccs2)c1 | . | . | . | . | 5 | 7
N#Cc1cn(CC(=O)N2CCc3ccccc3C2)c2ccccc12 | -0.02 | -0.9 | -0.8 | 4 | 5 | .
COc1ccc(/C=N/NC(=O)CCc2c(C)n[nH]c2C)cc1OC | -1.2 | 2.7 | -0.1 | 2 | 8 | 0
CCCCNc1c2c3c(cccc3n(C)c1=O)C(=O)c1ccccc1-2 | 1.1 | -2.7 | -5.2* | 142*[fluorescence artefact?] | 13 | .
COC(=O)c1cn(CC(=O)NC2CCCCCC2)c2ccccc12 | 0.11 | -0.9 | 1.3 | 7 | 8 | .
C=CCc1cccc(C2Nc3ccccc3C(=O)N2O)c1O (stereo not given) | 1.3 | 0.63 | -9.8* | 2 | 4 | .
COc1ccc(-c2cc(C(=O)NCc3cn(C)nc3C)c3ccccc3n2)cc1OC | . | . | . | . | 6 | -4
COC(=O)Cc1ccc(NC(=S)N2CCN(c3ccc(OC)cc3)CC2)cc1 | . | . | . | . | 34* | -5
Cc1ccc(C(C(=O)NC2CCCCC2)N(Cc2ccco2)C(=O)Cc2c[nH]c3ccccc23)o1 (stereo not given) | 0.92 | 1.1 | -10* | -3 | 18 | -1
SMILES | DAT uptake mod | PTK2B oligo ant | Cav32 inh | Rev-RRE block | Measles CPE | Phagocytosis inh
Cc1ccc(C2=Nc3ccccc3N=C(c3ccc([N+](=O)[O-])cc3)C2)c(O)c1 | . | . | . | . | 29 | -4
CCn1c(COc2ccccc2Cl)nnc1SCC(=O)Nc1ncccc1C | . | . | . | . | 3 | .
CCOC(=O)CC(=O)CSc1ccc2nnc(-c3ccccc3)n2n1 | 0.88 | -0.55 | 0.98 | -4 | 13 | 0
CC1=C(C(=O)Nc2ccccc2)C(c2ccco2)C(C#N)=C(SCC(=O)OC(C)C)N1 (stereo not given) | 0.78 | -1.6 | -4.9* | 4 | 5 | 1
CCn1c(SCC(=O)Nc2ccc3c(c2)c2ccccc2n3CC)nnc1-c1cnccn1 | 2.5* | -0.5 | . | . | 5 | -1
COc1cc(/C=c2\s/c(=C(/C#N)C(=O)N3CCCC3)n(-c3ccccc3)c2=O)ccc1O | 0.026 | -3* | -0.077 | 46* | 11 | 0
CCCOc1cc(N(CC)CC)ccc1/C=C(/C#N)c1nc2ccc(C)cc2[nH]1 | -0.42 | -2.8 | -5* | 133*[fluorescence artefact?] | 20 | -5
CCN1CCc2c(sc3c2c(NCc2ccco2)nc2nnnn23)C1 | . | 0.51 | 0.56 | . | 35* | -1
Cc1nnc(NC(=O)c2ccc(S(=O)(=O)N(C)Cc3ccccc3)cc2)o1 | -0.4 | -1.5 | 0.41 | 11 | 14 | -4
O=C(Cn1nnc2ccccc21)NCc1ccccc1 | -8.5* | -0.47 | -0.43 | 4 | 5 | 9
O=C(C1CC1)N1CCc2cc(Br)cc(S(=O)(=O)NCC3COc4ccccc4O3)c21 (stereo not given) | 0.02 | -0.51 | -4.1* | . | 4 | -3
FC(F)(F)c1ccc(C2[C@H]3CN(CC4CCCCC4)[C@H](c4ccccc4)C34CC2(c2cccnc2)C4)cc1 (stereo not given in full) | -0.16 | . | -0.24 | . | . | .
COc1cc(-c2nnc(COc3ccc4cc(Br)ccc4c3)o2)cc(OC)c1OC | 1.7 | -0.29 | -0.64 | 0 | 4 | 0
COc1cc(CCC(=O)Nc2ccc(C)c(S(=O)(=O)N(C)C)c2)cc(OC)c1OC | . | . | . | . | 3 | -12
Cc1cc(S(=O)(=O)N2CCN(c3ncccn3)CC2)ccc1-n1cnnn1 | 0.86 | 1.2 | 1.9 | . | 25 | .
CC1CCC/C(=N\NC(=S)NCc2ccccc2)C1 (stereo not given) | 0.99 | -0.57 | -1.6 | 1 | 12 | 0
CCCCc1ccc(NC=C2C(=O)OC3(CCCCC3)OC2=O)cc1 | 0.047 | 0.02 | 1.1 | 12 | 12 | 0
COc1ccc(C(=O)NC(NC(=S)Nc2ccc(S(N)(=O)=O)cc2)C(Cl)(Cl)Cl)cc1 (stereo not given) | -2.3* | -0.59 | 0.75 | -1 | 11 | 0
COc1ccc(CC(=O)Nc2cccc(-c3nnc(-c4ccco4)o3)c2)cc1 | -0.081 | -0.22 | -0.046 | 3 | 3 | .
COc1ccc(CNC(=O)C(c2ccco2)N(Cc2cccs2)C(=O)Cc2cccs2)cc1 (stereo not given) | -0.33 | -1.8 | -0.2 | 9 | 7 | .
COc1cccc(CNC(=O)C2CCN(Cc3cnn(-c4ccccc4)c3-n3cccc3)CC2)c1 | -0.064 | 0.24 | -4.6* | 2 | 15 | -2
Oc1c(C=NCc2ccc(F)cc2)[nH]c2ccc(Br)c(Cl)c12 | -0.26 | . | -3.5 | 99*[fluorescence artefact?] | 23 | -3
CCOC(=O)c1ccc(NC(=S)NC2CCCC2)cc1 | . | . | . | . | 44* | -4
Cc1ccc(S(=O)(=O)NCC(C)NS(=O)(=O)c2ccc(C)cc2)cc1 (stereo not given) | -8.2* | 1.5 | . | 0 | 7 | 0
Cc1cc(N2C(=O)C3C4CC(C(Br)C4Br)C3C2=O)no1 (stereo not given) | . | . | . | . | 32* | -2
O=C(NCc1ccccc1C(F)(F)F)C1CC(c2ccc(C(F)(F)F)cc2)=NO1 (stereo not given) | -0.7 | . | -2.3 | . | . | .
O=C(Cn1cncc1-c1ccc([N+](=O)[O-])cc1)Nc1ccccc1F | . | . | . | . | 13 | -6

Screening data deposited in PubChem by several laboratories.
